Measurements published in PMC2843764 (Bioorganic & medicinal chemistry letters, 2010).
Blank lines part the entries; values can stand above or below the compound they belong to.

Tests used:
α2-adrenergic receptors = conditions: cited from earlier work
RBBP9 [1] = target: T1, RBBP9 (Homo sapiens, UniProt O75884); test: reversibility of RBBP9 inhibition by gel filtration, FP-Rh labeling; assay type: biochemical; conditions: inhibitor 100 µM
Outline: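 One half was reacted directly with FP-Rh. The other half was gel-filtered, then reacted with FP-Rh. Probe labelling was compared between the two halves.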

translation (ribosome) = conditions: in vitro ref 15; cited from earlier work
RBBP9 [2] = target: T1, RBBP9; conditions: ~20,000 compound fluopol-ABPP screen ref 5; cited from earlier work
[3] = test system: serine hydrolases of the mouse brain membrane proteome; assay type: biochemical; conditions: mouse brain membrane proteome doped with RBBP9, FP-Rh probe, up to 200 µM
Outline: (§1)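 Gel-based competitive ABPP. Two proteomes were used: the soluble fraction of RBBP9-transfected HEK 293T cells, and mouse brain membrane fraction doped with recombinant RBBP9. Each was preincubated 30 minutes with test compound (HEK: 20 and 200 µM; brain: a concentration series or 200 µM), then given FP-Rh (1 µM). Reactions were quenched after 10 minutes, run on SDS-PAGE and quantified by in-gel fluorescence scanning.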

RBBP9 [4] = target: T1, RBBP9; test: LC-MS/MS identification of site of covalent labeling on RBBP9; conditions: trypsin digest, +138.00 Da modification
[5] = target: T2, glutathione transferase omega 1 (GSTO1) (Homo sapiens, UniProt P78417); test: PS-Rh labeling of GSTO1 in MDA-MB-231 proteome; assay type: biochemical; conditions: compounds 20 µM, PS-Rh 5 µM, 1 hour
T2 sequence (P78417 1-241): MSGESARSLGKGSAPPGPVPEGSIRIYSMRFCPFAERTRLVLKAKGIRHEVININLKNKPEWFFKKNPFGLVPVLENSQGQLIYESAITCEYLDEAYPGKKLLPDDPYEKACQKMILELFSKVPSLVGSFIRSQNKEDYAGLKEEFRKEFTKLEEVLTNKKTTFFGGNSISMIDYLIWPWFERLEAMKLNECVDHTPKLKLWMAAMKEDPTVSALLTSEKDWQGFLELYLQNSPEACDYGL
Outline: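 Gel-based competitive ABPP for thiol cross-reactivity. MDA-MB-231 proteome was treated with test compound (20 µM) and then labelled with the cysteine-reactive phenylsulfonate-rhodamine probe (5 µM, 1 hour). Labelled proteins were resolved on gel and read by fluorescence.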

[6] = test system: serine hydrolases of the HEK 293T soluble proteome; test: competitive ABPP with FP-Rh in RBBP9-transfected HEK 293T soluble proteome; assay type: biochemical; conditions: FP-Rh probe, 20 and 200 µM
Outline: as §1

RBBP9 [7] = target: T1, RBBP9; test: fluopol-ABPP screen for RBBP9 inhibition; assay type: biochemical; conditions: read-out: percent inhibition of RBBP9 in fluopol-ABPP confirmation screen
purified RBBP9 = purified RBBP9 (Homo sapiens, UniProt O75884); test: gel-based competitive ABPP with purified RBBP9; assay type: biochemical; conditions: for RBBP9 inhibitory activity (in words): purified RBBP9, 20 µM
Sequence of purified RBBP9 (O75884 whole entry): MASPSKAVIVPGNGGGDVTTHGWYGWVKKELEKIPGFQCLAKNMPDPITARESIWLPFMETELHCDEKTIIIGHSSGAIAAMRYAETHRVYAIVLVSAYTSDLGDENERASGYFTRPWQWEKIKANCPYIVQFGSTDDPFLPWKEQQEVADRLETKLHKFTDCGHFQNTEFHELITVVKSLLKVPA

T1 sequence (O75884 whole entry): as above

Structure (SMILES): CC[C@H]1CN2CCc3cc(OC)c(OC)cc3[C@@H]2C[C@@H]1C[C@H]1NCCc2cc(OC)c(OC)cc21 [1 (emetine), emetine]
antagonism of α2-adrenergic receptors (α2-adrenergic receptors): antagonize of α2-adrenergic receptors | reversibility of blockade of FP-rhodamine RBBP9 labeling (RBBP9 [1]): reversible inhibitor | inhibition of translation (translation (ribosome)): inhibit translation in vitro | mode of RBBP9 inhibition (RBBP9 [2]): reversible inhibitor of RBBP9

reversibility of blockade of FP-rhodamine RBBP9 labeling (RBBP9 [1]): not reversed by gel filtration
Structure (SMILES): C/C(=N\OC(=O)c1ccc(Cl)cc1)c1nccs1 [Compound 2]
selectivity for RBBP9 over other hydrolases [3]: highly selective for RBBP9 | site of covalent adduct on RBBP9 (RBBP9 [4]): adduct only on the active site serine nucleophile (Ser75)

Structure (SMILES): COc1ccc(C(=O)O/N=C(\C)c2nccs2)cc1 [Compound 3]
selectivity for RBBP9 over other hydrolases [3]: highly selective for RBBP9

inhibition of PS-Rh labeling of GSTO1 [5]: potently inhibited | inhibition at 7.94 µM (RBBP9 [7]): ~80%
Structure (SMILES): CC1=CC(=NOC(=O)/C=C/c2ccccc2)C=C(C)C1=O [Compound 4]
selectivity for RBBP9 over other hydrolases [6]: less selective for RBBP9

RBBP9 inhibitory activity (in words) (purified RBBP9): loss of RBBP9 inhibitory activity
Structure (SMILES): C/C(=N\OC(=O)c1ccc([N+](=O)[O-])cc1)c1nccs1 [Compound 12]

Structure (SMILES): C/C(=N\OC(=O)c1ccc(-c2ccccc2)cc1)c1nccs1 [Compound 13]
RBBP9 inhibitory activity (in words) (purified RBBP9): completely ablating all inhibitory activity

fold lower IC50 than hit compound 2 (purified RBBP9; recombinant RBBP9): 3 fold
Structure (SMILES): C/C(=N\OC(=O)C1CCCCC1)c1nccs1 [Compound 18]
selectivity for RBBP9 over other hydrolases [3]: did not inhibit any other hydrolases | selectivity for RBBP9 over other hydrolases [6]: selective for RBBP9

RBBP9 inhibitory activity (in words) (purified RBBP9): no detectable inhibitory activity
Structure (SMILES): CC(=O)O/N=C(\C)c1nccs1 [Compound 19]

Structure (SMILES): C/C(=N\OC(=O)N1CCCCC1)c1nccs1 [Compound 20]
RBBP9 inhibitory activity (in words) (purified RBBP9): no inhibition of RBBP9

inhibition of PS-Rh labeling of GSTO1 [5]: no longer inhibited GSTO1
Structure (SMILES): COc1ccc(C(=O)ON=C2C=C(C)C(=O)C(C)=C2)cc1 [Compound 21]
selectivity for RBBP9 over other hydrolases [3]: good selectivity for RBBP9

RBBP9 inhibitory activity (in words) (purified RBBP9): loss of RBBP9 inhibitory activity
Structure (SMILES): COc1ccc(C(=O)O/N=C2/C=C(C)C(=O)C=C2C)cc1 [Compound 22]

Structure (SMILES): COc1ccc(C(=O)ON=C2C(C)=CC(=O)C=C2C)cc1 [Compound 23]
RBBP9 inhibitory activity (in words) (purified RBBP9): loss of RBBP9 inhibitory activity, an effect exacerbated

Structure (SMILES): C/C(=N\OC(=O)/C=C/c1ccccc1)c1nccs1 [Compound 24]
RBBP9 inhibitory activity (in words) (purified RBBP9): significantly reduced activity against RBBP9
